Measured values taken from ChEMBL document CHEMBL2424574, “Structure-activity relationships and pharmacophore model of a noncompetitive pyrazoline containing class of GluN2C/GluN2D selective antagonists” (J Med Chem, 2013).
Activity calls are given as the source filed them. No cut-off for these calls is given here.

Columns and labels:
Liver microsomes [1] = assay: Metabolic stability in human liver microsomes assessed as compound remaining at 1 uM after 60 mins by LC-MS/MS analysis; format: ADME, Microsome; conditions: 1 h
Procedure, shortened: (§1)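 Human liver microsomes 0.5 mg/mL in 100 mM potassium phosphate pH 7.4 with 5 mM MgCl2 and 1 μM test compound. Preincubated 3 min at 37 °C, then started with 1 mM NADPH, with a testosterone control in parallel. Sampled at 0, 10, 20, 30 and 60 min and quenched in cold acetonitrile/water with formic acid and internal standard. Percent remaining by LC-MS/MS (MRM) versus time 0. t1/2 = 0.693/k from the ln-remaining slope; CLint = k/protein concentration.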

Liver microsomes [2] = assay: Intrinsic clearance in human liver microsomes measured per mg of protein at 1 uM by LC-MS/MS analysis; format: ADME, Microsome; procedure, shortened: as §1
[3] = Aqueous solubility in DMSO buffer by nephelometric analysis; format: physicochemical; conditions: oocyte recording buffer; in the assay text read “oocyte recording buffer” for “DMSO buffer”
Procedure, shortened: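 Solubility measured by nephelometry in oocyte recording buffer: 90 mM NaCl, 1 KCl, 0.5 BaCl2, 0.005 EDTA, 10 HEPES, pH 7.4.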

MDCK = assay: Permeability across apical to basolateral side in dog MDCK cells expressing MDR1 assessed as compound recovery at 5 uM after 120 mins by LC-MS/MS analysis; format: ADME, cell-based, Canis lupus familiaris; conditions: 2 h
Procedure, shortened: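 MDR1-MDCK monolayers grown to confluence on collagen-coated polycarbonate membranes. Assay buffer was HBSS with 10 mM HEPES and 15 mM glucose, pH 7.4, and the receiver side also held 1% BSA. Monolayers were dosed apically (A-to-B) or basolaterally (B-to-A) at 5 μM, 37 °C, 5% CO2. Donor and receiver were sampled at 120 min, in duplicate, by LC-MS/MS (ESI). Papp and percent recovery were calculated from receiver/donor concentrations.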

Homo sapiens = species: Homo sapiens; assay: Inhibition of GluN2D receptor Q801Y mutant (unknown origin)
[4] = target: T1, Ionotropic glutamate receptor NMDA 1/2D (Homo sapiens) (UniProt Q05586+O15399); conditions: Oocyte, 1 uM
[5] = target: T1, Ionotropic glutamate receptor NMDA 1/2D (Homo sapiens); conditions: Oocyte, 1 uM; remark: listed apart in the source

Structure (SMILES)	Stability (Liver microsomes [1])	CLint (Liver microsomes [2])	solubility kinetic [3]	Drug recovery (MDCK)	inhibition (Homo sapiens)	residual activity [4]	residual activity [5]
O=C(O)CCC(=O)N1N=C(c2c(-c3ccc(Cl)cc3)c3ccccc3[nH]c2=O)CC1c1ccc(Cl)cc1 (racemic)	86%	< 20 µL/min/mg	> 80 µM	73%	–	–	–
O=C(O)/C=C/C(=O)N1N=C(c2c(-c3ccc(Br)cc3)c3ccccc3[nH]c2=O)CC1c1ccc(Cl)cc1 (racemic)	–	–	–	–	inactive	4.9%	4.8%
